Measured values from ChEMBL document CHEMBL3525935, “Inhibition of P-glycoprotein leads to improved oral bioavailability of compound K, an anticancer metabolite of red ginseng extract produced by gut microflora” (Drug Metab Dispos, 2012).
Active and inactive are the calls of the source. The rule behind the calls is not given here.

Columns and labels:
LM1 = test: Cytotoxicity against mouse LM1 cells assessed as cell growth inhibition upto 100 uM after 48 hrs by MTT assay; assay type: functional, cell-based
Outline: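 LM1 cells, a metastatic line derived from A/J mice, grown in DMEM with 10% FBS, 2 mM glutamine, penicillin/streptomycin and 1% nonessential amino acids. Seeded at 5×10^3 cells/well in 96-well plates, fed daily, and used 2–3 days after seeding.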

[1] = Drug uptake in human Caco2 cells assessed as intracellular level measured per mg of protein at 2 uM in presence of 50 uM verapamil P-gp inhibitor; assay type: ADME, cell-based; settings: caco-2, 2 µM
Outline: (§1)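 Caco-2 (TC7) monolayers, 2 μM substrate transported in HBSS at pH 7.4. Cyclosporine A (20 μM) or verapamil (50 μM) was added to the apical side. Intracellular amount was measured at the end of transport and normalised to lysate protein (BCA), in nmol/mg. Three independent experiments.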

[2] = Drug uptake in human Caco2 cells assessed as intracellular level measured per mg of protein at 2 uM; assay type: ADME, cell-based; settings: caco-2, 2 µM
Outline: (§2)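 Monolayers of Caco-2 (TC7; TEER >445 Ω/cm² for quality control), parental MDCKII, or MDR1-MDCKII cells. Bidirectional transport of 2 μM substrate in HBSS, pH 7.4 on both sides. Outputs were Pa-b, Pb-a and efflux ratio Pb-a/Pa-b, plus mass-balance recovery. Intracellular amount was measured at the end of transport and normalised to lysate protein (BCA). Three independent experiments.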

[3] = Permeability across apical to basolateral side in human Caco2 cells at 2 uM; assay type: ADME, cell-based; settings: Caco-2, read-out: permeability; outline: as §2
[4] = Drug uptake in human Caco2 cells assessed as intracellular level measured per mg of protein at 2 uM in presence of 20 uM cyclosporine A P-gp inhibitor; assay type: ADME, cell-based; settings: caco-2, 2 µM; outline: as §1
[5] = Permeability across apical to basolateral side in MDCK2 cells at 2 uM; assay type: ADME, cell-based, Canis lupus familiaris, MDCK-II; settings: dog, MDCK; read-out: permeability; outline: as §2
[6] = Permeability across basolateral to apical side in MDCK2 cells at 2 uM; assay type: ADME, cell-based, Canis lupus familiaris, MDCK-II; settings: dog, MDCK; read-out: permeability; outline: as §2
[7] = Efflux ratio of permeability from basolateral to apical side over apical to basolateral side in MDCK2 cells at 2 uM; assay type: ADME, cell-based, Canis lupus familiaris, MDCK-II; settings: dog, MDCK; outline: as §2
[8] = Drug uptake in MDCK2 cells assessed as intracellular level measured per mg of protein at 2 uM; assay type: ADME, cell-based, Canis lupus familiaris; settings: dog, mdck-ii; outline: as §2
MDR1 [9] = test: Permeability across apical to basolateral side in MDCK2-MDR1 cells at 2 uM; assay type: ADME, cell-based, Canis lupus familiaris, MDCK-II; settings: dog, MDCK-MDR1; read-out: permeability; outline: as §2
MDR1 [10] = test: Permeability across basolateral to apical side in MDCK2-MDR1 cells at 2 uM; assay type: ADME, cell-based, Canis lupus familiaris, MDCK-II; settings: dog, MDCK-MDR1; read-out: permeability; outline: as §2
MDR1 [11] = test: Efflux ratio of permeability from basolateral to apical side over apical to basolateral side in MDCK2-MDR1 cells at 2 uM; assay type: ADME, cell-based, Canis lupus familiaris; settings: dog, MDCK-MDR1; outline: as §2
[12] = Drug uptake in MDCK2-MDR1 cells assessed as intracellular level measured per mg of protein at 2 uM; assay type: ADME, cell-based, Canis lupus familiaris; settings: dog, mdck-ii; outline: as §2
[13] = Tmax in wildtype FVB mouse at 10 mg/kg, po; assay type: ADME, organism-based; set-up: dose 10 mg/kg, route oral; settings: in vivo
Outline: (§3)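 Male mice aged 6–10 weeks, MDR1a/b knockout or wild-type FVB, fasted overnight. Single 10 mg/kg gavage dose in an oral suspending vehicle. Ten timed tail-snip blood samples (20–25 μl) were taken under isoflurane. Blood levels were measured by UPLC-MS; the standard curve spanned 19.5 nM–10 μM, with LLOQ 9.8 nM. Five mice per group; mean ± S.D.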

[14] = Cmax in wildtype FVB mouse at 10 mg/kg, po; assay type: ADME, organism-based; set-up: dose 10 mg/kg, route oral; settings: in vivo; outline: as §3
[15] = Drug elimination rate in wildtype FVB mouse at 10 mg/kg, po; assay type: ADME, organism-based; set-up: dose 10 mg/kg, route oral; settings: in vivo; outline: as §3
[16] = Half life in wildtype FVB mouse at 10 mg/kg, po; assay type: ADME, organism-based; set-up: dose 10 mg/kg, route oral; settings: in vivo; outline: as §3
[17] = Mean residence time (infinity) in wildtype FVB mouse at 10 mg/kg, po; assay type: ADME, organism-based; set-up: dose 10 mg/kg, route oral; settings: in vivo; outline: as §3
[18] = AUC (0 to time) in wildtype FVB mouse at 10 mg/kg, po; assay type: ADME, organism-based; set-up: dose 10 mg/kg, route oral; settings: plasma; outline: as §3
[19] = AUC (0 to infinity) in wildtype FVB mouse at 10 mg/kg, po; assay type: ADME, organism-based; set-up: time infinity, dose 10 mg/kg, route oral; settings: plasma; outline: as §3
[20] = Tmax in MDR1a/b(-/-) FVB mouse at 10 mg/kg, po; assay type: ADME, organism-based; set-up: dose 10 mg/kg, route oral; settings: in vivo; outline: as §3
[21] = Cmax in MDR1a/b(-/-) FVB mouse at 10 mg/kg, po; assay type: ADME, organism-based; set-up: dose 10 mg/kg, route oral; settings: in vivo; outline: as §3
[22] = Drug elimination rate in MDR1a/b(-/-) FVB mouse at 10 mg/kg, po; assay type: ADME, organism-based; set-up: dose 10 mg/kg, route oral; settings: in vivo; outline: as §3
[23] = Half life in MDR1a/b(-/-) FVB mouse at 10 mg/kg, po; assay type: ADME, organism-based; set-up: dose 10 mg/kg, route oral; settings: in vivo; outline: as §3
[24] = Mean residence time (infinity) in MDR1a/b(-/-) FVB mouse at 10 mg/kg, po; assay type: ADME, organism-based; set-up: dose 10 mg/kg, route oral; settings: in vivo; outline: as §3
[25] = AUC (0 to time) in MDR1a/b(-/-) FVB mouse at 10 mg/kg, po; assay type: ADME, organism-based; set-up: dose 10 mg/kg, route oral; settings: plasma; outline: as §3
[26] = AUC (0 to infinity) in MDR1a/b(-/-) FVB mouse at 10 mg/kg, po; assay type: ADME, organism-based; set-up: time infinity, dose 10 mg/kg, route oral; settings: plasma; outline: as §3
[27] = Oral bioavailability in rat; assay type: ADME, organism-based; settings: in vivo
[28] = Cytotoxicity against mouse LM1 cells assessed as cell growth inhibition after 48 hrs by MTT assay; assay type: functional, cell-based; settings: LM1, 48 h
[29] = Drug recovery in human Caco2 cells at 2 uM; assay type: ADME, cell-based; settings: Caco-2, read-out: Drug recovery; outline: as §2
[30] = Drug recovery in MDCK2 cells at 2 uM; assay type: ADME, cell-based, Canis lupus familiaris, MDCK-II; settings: dog, MDCK; read-out: Drug recovery; outline: as §2
MDR1 [31] = test: Drug recovery in MDCK2-MDR1 cells at 2 uM; assay type: ADME, cell-based, Canis lupus familiaris, MDCK-II; settings: dog, MDCK-MDR1; read-out: Drug recovery; outline: as §2
[32] = Permeability across basolateral to apical side in human Caco2 cells at 2 uM; assay type: ADME, cell-based; settings: Caco-2, read-out: permeability; outline: as §2
[33] = Efflux ratio of permeability from basolateral to apical side over apical to basolateral side in human Caco2 cells at 2 uM; assay type: ADME, cell-based; settings: Caco-2; outline: as §2
[34] = Efflux ratio of permeability from basolateral to apical side over apical to basolateral side in human Caco2 cells; settings: Caco-2
[35] = Permeability across apical to basolateral side in human Caco2 cells; settings: Caco-2

Question: For `CC(C)=CCC[C@](C)(O[C@@H]1O[C@H](CO)[C@@H](O)[C@H](O)[C@H]1O)[C@H]1CC[C@]2(C)[C@@H]1[C@H](O)C[C@@H]1[C@@]3(C)CC[C@H](O[C@@H]4O[C@H](CO)[C@@H](O)[C@H](O)[C@H]4O)C(C)(C)[C@@H]3CC[C@]12C`, which “growth inhibition (GI)” value (LM1) is on record?
Answer: inactive

Question: Which results are given for `CC(C)=CCC[C@](C)(O[C@@H]1O[C@H](CO)[C@@H](O)[C@H](O)[C@H]1O)[C@H]1CC[C@]2(C)[C@@H]1[C@H](O)C[C@@H]1[C@@]3(C)CC[C@H](O)C(C)(C)[C@@H]3CC[C@]12C`?
Answer: Drug uptake [1]: 0.5 nmol/mg; Drug uptake [2]: 0.01 nmol/mg; Papp A→B at 2 µM [3]: 1.16 ×10⁻⁶ cm/s; Drug uptake [4]: 0.15 nmol/mg; Papp A→B at 2 µM [5]: 0.58 ×10⁻⁶ cm/s; Papp B→A at 2 µM [6]: 1.13 ×10⁻⁶ cm/s; efflux ratio at 2 µM [7]: 1.8; Drug uptake [8]: 0.27 nmol/mg; Papp A→B at 2 µM (MDR1 [9]): 1.84 ×10⁻⁶ cm/s; Papp B→A at 2 µM (MDR1 [10]): 33.6 ×10⁻⁶ cm/s; efflux ratio at 2 µM (MDR1 [11]): 18.2; Drug uptake [12]: 0.08 nmol/mg; Tmax [13]: 2.8 h; Cmax [14]: 130 nM; k el [15]: 3.61e-05 s⁻¹; half-life [16]: 5.87 h; MRT inf [17]: 7.82 h; AUC [18]: 0.66 µM·h; AUC(0-inf) [19]: 0.75 µM·h; Tmax [20]: 5.6 h; Cmax [21]: 530 nM; k el [22]: 1.11e-05 s⁻¹; half-life [23]: 18.7 h; MRT inf [24]: 30.7 h; AUC [25]: 7.7 µM·h; AUC(0-inf) [26]: 17.6 µM·h; bioavailability [27]: 5%; IC50 [28]: 18.4 µM; recovery at 2 µM [29]: 85%; recovery at 2 µM [30]: 85%; recovery at 2 µM (MDR1 [31]): 85%; Papp B→A at 2 µM [32]: 31 ×10⁻⁶ cm/s; efflux ratio at 2 µM [33]: 26.6

Question: What does the source list for `C[C@H]1O[C@@H](O[C@H]2[C@@H](O)C[C@H](O[C@H]3[C@@H](O)C[C@H](O[C@H]4CC[C@@]5(C)[C@H](CC[C@@H]6[C@@H]5C[C@@H](O)[C@]5(C)[C@@H](C7=CC(=O)OC7)CC[C@]65O)C4)O[C@@H]3C)O[C@@H]2C)C[C@H](O)[C@@H]1O` [DIGOXIN]?
Answer: efflux ratio [34]: 21; Papp A→B [35]: 1.48 ×10⁻⁶ cm/s; Papp A→B at 2 µM (MDR1 [9]): 0.298 ×10⁻⁶ cm/s; efflux ratio at 2 µM (MDR1 [11]): 64
